Shown are actives, neighbours in structure and some others; about 2.5% of the full set was active somewhere.
MEKK3 PB1 HTS = MEKK3-MEK5 PB1 interaction, increase or decrease | Q99759 | bead-based flow cytometry, Alexa488-MEK5 binding to MEKK3; actives lie on both sides; 0 = blocked by unlabeled MEK5, 100 = vehicle | binding response (% of control), % at 10 µM | actives 1.4% (n = 290,000) | AID 1529;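 active means binding response more than 3 SD above or below the average of its plate-row segment, actives on both sides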;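 further: Alexa488 bead fluorescence after subtracting the streptavidin-only scavenger bead signal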
Target sequence (Q99759 whole entry, looked up): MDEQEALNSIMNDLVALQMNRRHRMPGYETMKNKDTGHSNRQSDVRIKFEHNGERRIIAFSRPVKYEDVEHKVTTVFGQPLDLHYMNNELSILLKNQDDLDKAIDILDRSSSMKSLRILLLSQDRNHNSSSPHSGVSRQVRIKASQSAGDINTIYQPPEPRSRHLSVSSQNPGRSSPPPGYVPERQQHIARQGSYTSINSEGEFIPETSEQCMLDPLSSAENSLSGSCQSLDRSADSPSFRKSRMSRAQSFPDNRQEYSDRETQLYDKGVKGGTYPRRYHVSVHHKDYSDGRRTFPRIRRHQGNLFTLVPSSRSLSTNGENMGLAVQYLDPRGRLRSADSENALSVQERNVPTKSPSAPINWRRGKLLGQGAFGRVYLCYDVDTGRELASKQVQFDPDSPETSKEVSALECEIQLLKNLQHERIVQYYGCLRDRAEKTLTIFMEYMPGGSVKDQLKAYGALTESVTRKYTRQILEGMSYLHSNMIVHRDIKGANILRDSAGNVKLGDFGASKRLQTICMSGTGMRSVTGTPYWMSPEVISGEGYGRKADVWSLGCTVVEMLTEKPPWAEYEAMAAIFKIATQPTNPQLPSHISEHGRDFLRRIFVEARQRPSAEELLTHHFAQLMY
MEKK2mut PB1 HTS = signal of MEK5 binding to mutant human MEKK2 PB1 domain. bead flow cytometry, Alexa488-MEK5 binding to MEKK2 mutant. percent response, % at 10 µM. actives 0.35% (n = 290,000); in the data active means percent response above about 24%, passing the limit was not always enough
T cell HTS = T cell immune modulators affecting CD8 T cell-vesicle binding. 2C CD8+ T cell-vesicle binding, flow cytometry; active compounds read low. response (vesicle binding), % at 7 µM. actives 0.068% (n = 330,000);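 active means response, share of CD8 T cells binding vesicles, and their 90th percentile fluorescence all below set limits, cut at about 80% in these data, passing the limit was not always enough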;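 further: values below 100% mean blocked vesicle binding to the CD8+ T cells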
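Benchmarks: naked versus QL9-loaded vesicles / Assay system: purified 2C TCR transgenic mouse naive CD8+ T cells / Technique: high-throughput flow cytometry with anti-B7-1 and anti-CD8 staining / Timing: Cell–vesicle co-incubation 1.5 h at 37 °C, staining 20 min on ice / Read-out: percent CD8+ FL2 mean versus row control / Probe or stimulus: QL9-loaded Drosophila micro-vesicles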
UCH37 inh = human UCH37 deubiquitinating enzyme inhibition. Q9Y5K5. purified proteasome/UCH37, Ub-AMC cleavage fluorescence. inhibition, % (no concentration beside the values). actives 0.33% (n = 330,000). AID 588478;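 active means mean inhibition over replicate wells above about 20%, limit read from the data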;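 further: 0% = compound-free wells with enzyme and 100% = wells lacking proteasome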
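Material: human UCH37 enzyme supplied as purified proteasome complex / Amount: 0.15 nM proteasome as dispensed / Buffer or medium: pH 7.4 Tris-HCl (50 mM) with ovalbumin, ATP-MgCl2, DTT / Times: preincubation 30 min, reaction 25 min, room temperature / Technique: AMC fluorescence from Ub-AMC cleavage, excitation 355 nm, emission 460 nm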
Rce1 inhib = blocks yeast Ras-converting enzyme. Q03530. yeast membranes, quenched prenylated peptide cleavage fluorescence. calls only. actives 0.27% (n = 290,000). AID 2563;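 active means fall in fluorescence gain of 50% or more versus controls, with final raw signal at or below 3038400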;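 further: plate controls were neutral control wells for no effect and wells lacking membranes for full effect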
MEKK2wt PB1 HTS = raises or lowers MEK5 binding to wildtype human MEKK2 PB1 domain; Q9Y2U5; bead flow cytometry, Alexa488-MEK5 binding to MEKK2 WT; actives lie on both sides; binding response (% of control), % at 10 µM; actives 1.1% (n = 290,000); AID 1531; in the data active means binding response below about 67% or above about 130%
MEKK2wt confirm = raises or lowers MEK5 binding to wildtype human MEKK2, retest; shares compounds with MEKK3 PB1 HTS; bead flow cytometry, Alexa488-MEK5 binding to MEKK2 WT; actives lie on both sides; binding response (% of control), % at 10 µM; actives 2.4% (n = 5,900); AID 1892; in the data active means binding response below about 16% or above about 210%; inactive means in between
MEKK2mut-MEK5 = signal of MEK5 binding to mutant human MEKK2, retest. shares compounds with MEKK3 PB1 HTS. actives 2% (n = 5,900). percent response, % at 10 µM. bead flow cytometry, Alexa488-MEK5 binding to MEKK2 mutant. AID 1893; in the data active means percent response mostly above about 71%, no sharp cut-off; inactive means mostly below about 38%;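 further: higher means compound restores mutant binding toward wildtype level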
MEKK3 confirm = MEKK3-MEK5 PB1 inhibition, single concentration confirmation; shares compounds with MEKK3 PB1 HTS; bead flow cytometry, Alexa488-MEK5 binding to MEKK3; active compounds read low; binding response (% of control), % at 10 µM; actives 1.8% (n = 5,900);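 active means binding response below 72% of control, or above a set upper limit, though filed actives all read lower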;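 further: 100% = DMSO only wells and 0% = binding blocked by excess unlabeled MEK5; lower values mean stronger disruption of MEK5 binding to MEKK3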
* = called active by the depositor; i = inactive; u = inconclusive; x = no result shown; + = active, no number; [ ] = dose if it differs, or a comment.

SMILES	MEKK3 PB1 HTS	MEKK2mut PB1 HTS	T cell HTS	UCH37 inh	Rce1 inhib	MEKK2wt PB1 HTS	MEKK2wt confirm	MEKK2mut-MEK5	MEKK3 confirm
C=CCNC(=S)Nc1cccc(NC(=S)NCC=C)c1	101	-1	470	2	i	99	x	x	x
Cc1ccc(S(=O)(=O)Nc2ccc(NC(=O)Nc3cccc(C(F)(F)F)c3)cc2)cc1	109	54*	174	5	i	171*	176	36	97
CC(C)OC(=O)C(C)Oc1ccc(C(=O)NCCc2ccccc2)cc1 (stereo not drawn)	123*	4	569	2	i	110	104	6	100
O=C(C[n+]1cc(-c2ccc(Cl)cc2)n2c1CCC2)Nc1nc(-c2ccccc2)cs1	99	28	222	8	i	146*	163	37	94
COc1cc(/C=N/NC(=O)C2c3ccccc3Oc3ccccc32)ccc1O	122*	14	434	x	i	125	104	0	107
COC(=O)c1sccc1-c1ccc(C=NOC(=O)c2ccccc2)o1	x	x	x	-55	x	x	x	x	x
CCOc1ccccc1NC(=O)NCc1ccccc1	92	-10	372	5	i	95	x	x	x
CC(C)(C)NC(=O)NC(=O)CN1CCN(C(c2ccccc2)c2ccccc2)CC1	157*	7	297	0	i	144	100	1	100
CCCCOC(=O)c1ccc(NC(=O)C(=O)NCc2ccco2)cc1	136*	0	341	1	i	110	88	-13	91
C=CCN(C#N)c1nc(OC)nc(N2CCCC2)n1	130*	11	156	4	i	130	85	-7	80
Cc1ccc2nc(Cl)c(C3CC(c4ccco4)=NN3C(=O)CCCC(=O)O)cc2c1 (stereo not drawn)	99	-1	317	3	i	93	x	x	x
CC1(OC(=O)C2CCCC2)C(=O)C=C2C=C(c3ccsc3)N(C3CCCCC3)C=C2C1=O (stereo not drawn)	80*[inhibitor]	-7	793	3	i	92	90	-7	94
Cc1ccc(C(=O)N[C@@H](C)CN2C3=NC[C@H](C(C)C)N3C[C@H]2Cc2ccc(O)cc2)cc1Br	105	21	380	3	i	128	x	x	x
COc1ccccc1-n1c(CNC(=O)c2cccc([N+](=O)[O-])c2C)n[nH]c1=S	26*[inhibitor]	-33	194	-1	i	36*[inhibitor]	96	1	98
CCN(CCNCC(O)COCc1ccc(Cl)cc1)c1cccc(C)c1 (stereo not drawn)	112	20	261	1	i	159*	128	18	105
CCOCCCNC(=O)C(NC(=O)c1ccc2c(c1)OCO2)c1ccc(OC)cc1 (stereo not drawn)	104	8	216	4	i	107	x	x	x
Cc1ccc(CN(Cc2cc3cccc(C)c3[nH]c2=O)C(=O)N(C)C)cc1	102	-4	252	2	i	97	x	x	x
COc1cc(/C=N/N=C/c2cc(OC)c(O)c(OC)c2)cc(OC)c1O	109	0	349	x	i	112	x	x	x
CC(=NNC(=O)c1cccc(S(=O)(=O)N2CCOCC2)c1)c1cc2ccccc2o1	x	x	x	4	x	x	x	x	x
O=C(NCc1ccco1)c1ccc(Cn2c(=O)c3ccccc3n(Cc3ccc(Cl)cc3)c2=O)cc1	133*	8	198	1	x	122	108	3	105
Fc1ccc(-n2c(-c3cccs3)nc3nc4ccccc4nc32)cc1	134*	0	141	-211	i	100	99	0	100
c1ccc(-c2nc(-c3ccco3)n3ccccc23)cc1	92	-1	407	-109	i	58*[inhibitor]	101	-10	98
COc1ccc(-c2nc(CN3CCN(c4cc(C)nc(C)c4)CC3)c(C)o2)c2ccccc12	107	-6	457	-238	u	158*	161	26	106
NC(=S)N=Nc1c(O)n(CCCl)c2ccc(Br)cc12	92	-15	208	4	i	96	x	x	x
CCN(CC)c1ccc(CNC(=O)CC(C)=NNC(=O)COc2ccc(C)cc2Br)cc1	x	x	x	1	x	x	x	x	x
SMILES	MEKK3 PB1 HTS	MEKK2mut PB1 HTS	T cell HTS	UCH37 inh	Rce1 inhib	MEKK2wt PB1 HTS	MEKK2wt confirm	MEKK2mut-MEK5	MEKK3 confirm
O=C(COC(=O)/C=C/c1cccc(F)c1)Nc1ccccc1-c1ccccc1	92	-2	195	3	i	91	x	x	x
CCCC(=O)NCn1nnc(-c2ccc(Cl)cc2)n1	221*	+	x	4	i	94	102	1	103
COc1ccc(NC(=O)C2CC(=O)N/C(=N/N=Cc3ccco3)S2)cc1 (stereo not drawn)	x	x	x	5	x	x	x	x	x
C=CCC1S/C(=N/N=Cc2cccs2)NC1=O (stereo not drawn)	x	x	x	12	x	x	x	x	x
CC1(c2nnc(Cc3ccccc3)o2)CC(c2ccc(C#N)cc2)=NO1 (stereo not drawn)	102	1	i	-1	i	103	x	x	x
COc1ccc(N2C(=O)c3cccc4cc(Br)cc(c34)C2=O)cc1	73*[inhibitor]	-18	408	1	i	91	96	-3	97
COc1ccc(C2=NOC(C(=O)NCc3ccco3)C2)cc1 (stereo not drawn)	100	0	341	-2	i	101	x	x	x
Cc1ccc(CN(CC(=O)NN=Cc2ccccc2[N+](=O)[O-])S(=O)(=O)c2ccc(C)cc2)cc1	x	x	x	2	x	x	x	x	x
Cc1oc2c(CN3CCCC3)c(O)ccc2c(=O)c1-c1ccc(Cl)cc1	97	-37	438	-213	i	76	x	x	x
Cc1ccc(C(=O)NCCc2ccccc2)cc1N1CCCC1=O	103	0	372	-2	i	97	x	x	x
C=CCNC(=S)Nc1ccccc1	79*[inhibitor]	-13	440	1	i	77	99	-6	98
Cc1ccc(C)c(-c2nc3ccc(N)cc3[nH]2)c1	108	13	318	-466	i	33*[inhibitor]	104	7	105
O=C(Cn1cc(C(F)(F)F)ccc1=O)NN=Cc1ccc(Cl)c(Cl)c1	x	x	x	0	x	x	x	x	x
COc1ccc(C[C@H]2CN3C(=NC[C@H]3Cc3ccccc3)N2CCNC(=O)c2ccc(C)c(Br)c2)cc1	105	27*	308	1	i	154*	176	26	105
CCN(CC)S(=O)(=O)c1ccc(C)c(NC(=O)Cn2cnc3cc([N+](=O)[O-])ccc3c2=O)c1	69*[inhibitor]	-15	275	-3	i	70	96	-2	96
